Laboratory results: paper PMC3280409 (Analytical and Bioanalytical Chemistry, 2012)
Where a name gives a salt, the structure may show the parent alone. d = 2'-deoxy (DNA); r = 2'-OH (RNA)

B1: MBNL1-FL: full length recombinant MBNL1 protein (protein, UniProt Q9NR56 1-388, looked up)
chain: MAVSVTPIRDTKWLTLEVCREFQRGTCSRPDTECKFAHPSKSCQVENGRVIACFDSLKGRCSRENCKYLHPPPHLKTQLEINGRNNLIQQKNMAMLAQQMQLANAMMPGAPLQPVPMFSVAPSLATNASAAAFNPYLGPVSPSLVPAEILPTAPMLVTGNPGVPVPAAAAAAAQKLMRTDRLEVCREYQRGNCNRGENDCRFAHPADSTMIDTNDNTVTVCMDYIKGRCSREKCKYFHPPAHLQAKIKAAQYQVNQAAAAQAAATAAAMTQSAVKSLKRPLEATFDLGIPQAVLPPLPKRPALEKTNGATAVFNTGIFQYQQALANMQLQQHTAFLPPVPMVHGATPATVSAATTSATSVPFAATATANQIPIISAEHLTSHKYVTQM
modifications: full-length

Columns and labels:
[1] = molecular target: MBNL1-His6/Biot-(CUG)12 binding; test: HTRF binding assay of MBNL1-His6 and Biot-; conditions: for IC50: read-out: IC50 (μM) HTRF, hit confirmation, 12-point 1:3 titration, 0.3 nM – 57.5 μM, 1536-well, duplicates
How it was run: (§1)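 Recombinant MBNL1-His6 (IPTG-induced, Ni-agarose purified, desalted, purity-corrected by SYPRO-stained gel) at 20 nM with 20 nM Biot-(CUG)12. Read after 60 min at room temperature, in duplicate points. IC50 from dose-response inhibition fits of three independent experiments.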

[2] = test system: MBNL1-His6/Biot-(CUG)12 binding; test: AlphaScreen binding assay of MBNL1-His6 and Biot-; conditions: 1536-well format, 4 ul final volume
How it was run: as §1

(CUG)20 RNA = test: RNA degradation assay; format: biochemical; conditions: 30 min, assay buffer, 37°C, varying compound concentrations (NF449 up to 800 μM)
How it was run: (§2)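 5′-32P-labelled RNA was gel-purified, denatured at 85°C for 1 min and slow-cooled to 37°C. At 100 pM it was incubated with varying test compound concentrations in Tris-HCl pH 8.0/NaCl/KCl/MgCl2 assay buffer for 30 min at 37°C. The reaction was stopped with 7.5 M urea/20 mM EDTA and analysed on denaturing 12% PAGE.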

(CAG)20 RNA = test: RNA degradation assay; format: biochemical; conditions: 30 min, assay buffer, 37°C, varying compound concentrations (NF449 up to 800 μM)
How it was run: as §2

(CUG)109 transcript = test: Filter binding assay of MBNL1 constructs to; conditions: read-out: KD, (CUG)109 binding affinity
How it was run: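 5′-32P-labelled RNA was denatured at 85°C for 1 min and slow-cooled to 37°C in Tris-HCl pH 8.0/NaCl/KCl/MgCl2 assay buffer. It was incubated with full-length or truncated recombinant MBNL1 for 30 min at 37°C, then captured on a nitrocellulose/Hybond N+ sandwich by slot-blot. Kd came from a one-site binding model over three independent experiments.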

Molecule | IC50 [1] [µM] | also measured
O=C(Nc1cc(C(=O)Nc2ccc(S(=O)(=O)O)cc2S(=O)(=O)O)cc(C(=O)Nc2ccc(S(=O)(=O)O)cc2S(=O)(=O)O)c1)Nc1cc(C(=O)Nc2ccc(S(=O)(=O)O)cc2S(=O)(=O)O)cc(C(=O)Nc2ccc(S(=O)(=O)O)cc2S(=O)(=O)O)c1 [NF449 octasodium salt] | 31 | –
CC(O)C(C)OC(=O)[C@@H]1C[C@@H]2c3cccc4c3c(cn4C(C)C)C[C@H]2N(C)C1 (some centres unmarked) [LY-53,857 maleate] | 38 | –
CCCN1C[C@H](CSC)C[C@@H]2c3cccc4[nH]cc(c34)C[C@H]21 [Pergolide methanesulfonate] | 24.8 | –
ssCAG-21: unlabeled mixed RNA/DNA oligo, sequence 5′-rUrArGrCrArGrCrArGrCrArGrCrArGrCrArGrCTT; positive control competitive inhibitor (UAGCAGCAGCAGCAGCAGCTT; sugars from the 5' end r19 d2, backbone not given here) | – | IC50 of inhibition of MBNL1-(CUG)12 binding, HTRF ([1]; 1536-well format, 4 ul final volume): comparable to those obtained from the 384-well assays; IC50 of inhibition of MBNL1-(CUG)12 binding, AlphaScreen [2]: comparable to those obtained from the 384-well assays
Cl.Cl.Oc1ccc2c3c1O[C@H]1c4[nH]c5c(c4C[C@@]4(O)[C@@H](C2)N(CC2CC2)CC[C@]314)C[C@@]1(O)[C@H]2Cc3ccc(O)c4c3[C@@]1(CCN2CC1CC1)[C@H]5O4 [nor-Binaltorphimine dihydrochloride] | 21.9 | RNA degradation of (CUG)20 ((CUG)20 RNA): significant RNA degradation; RNA degradation of (CAG)20 ((CAG)20 RNA): significant RNA degradation
CN1C[C@H](CNC(=O)OCc2ccccc2)C[C@@H]2c3cccc4c3c(cn4C)C[C@H]21 [Metergoline] | 52 | –
Cn1ccc2cc(NC(=O)Nc3cccnc3)ccc21 [SB 200646 HCl] | 55.7 | –
B1 | – | Kd ((CUG)109 transcript): 0.00692 ± 0.00078 µM
